Data set [1] relates to Canis familiaris. The data set can be described thus: Toxicity in sc dosed mongrel dog assessed as behavioral changes. As to conditions: in vivo. It counts as organism-based, Canis lupus familiaris.
In data set [2] the test system is Mus musculus. The data set can be described thus: Hypothermic activity in mouse assessed as decrease in rectal temperature at 10 mg/kg, sc measured every 15 mins. The data set is classed as functional. The following applies: route subcutaneous.
The species entered for data set [3] is Felis catus. The data set can be described thus: Effect on 2 Hz transmural stimulation of right atrium-induced positive chronotropic response in cat assessed as concentration required for 50% potentiation of change in heart rate. It counts as functional, Cardiac atrium. The essentials:
(§1)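 Isolated cat right atria in Feigan's solution under transmural field stimulation: 2 Hz, 5 ms pulses, maximal voltage, 10 s trains every 5 min, activating adrenergic terminals. After control heart-rate increases were established, compound was added to the bath and its effect was read 5 min later. Estimated ID50 or 50%-potentiation concentration in μM.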

Data set [4] has as its system Felis catus. Put plainly: Effect on 2 Hz stimulation of right cardioaccelerator nerve-induced positive chronotropic response in cat assessed as potentiation of change in heart rate up to 3.5 umol/kg, iv. It counts as functional, organism-based.
Data set [5] deals with Canis familiaris. Put plainly: In vivo agonist activity at dopamine receptor in mongrel dog assessed as induction of emesis up to 5 mg/kg, sc after 1 hr. As to conditions: Canis lupus familiaris. It counts as functional, organism-based. Also noted: dose 5 mg/kg. The essentials: (§2)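 Mongrel dogs, five per dose, with doses spaced at 0.3 log intervals and given sc. Emetic episodes were counted for 1 h after dosing. Apomorphine hydrochloride served as reference standard.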

Data set [6] relates to Felis catus. The data set can be described thus: Effect on 2 Hz stimulation of right cardioaccelerator nerve-induced positive chronotropic response in iv dosed cat assessed as concentration required for 50% potentiation of change in heart rate. It counts as functional.
The subject of data set [7] is Canis familiaris. Put plainly: In vivo antagonist activity at dopamine receptor in sc dosed mongrel dog assessed as inhibition of apomorphine-induced emesis pretreated for 15 mins followed by apomorphine-challenge measured after 1 hr. As to conditions: Canis lupus familiaris. The data set is classed as functional. The essentials:
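Dogs were given compound sc 15 min before sc apomorphine hydrochloride (100 μg/kg). Emesis frequency over 1 h was compared with the apomorphine control value in the same dogs.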

Data set [8] can be described thus: In vivo antagonist activity at dopamine receptor in pigeon assessed as inhibition of apomorphine-induced pecking behavior administered intramuscularly for 15 mins prior to apomorphine-challenge measured after 1 hr. The data set is classed as functional. As to conditions: Columbidae, im. The essentials: (§3)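 Pigeons were pretreated im with compound 15 min before im apomorphine hydrochloride (1.6 μmol/kg), and pecking frequency was quantified. Five pigeons per dose, three antagonist doses spaced at 0.3 log intervals.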

A short description of data set [9]: In vivo antagonist activity at dopamine receptor in pigeon assessed as inhibition of apomorphine-induced pecking behavior administered intramuscularly for 15 mins prior to apomorphine-challenge measured after 1 hr relative to control. The data set is classed as functional, Columbidae. The essentials:
as §3

For data set [10], the system named is Columbidae. The data set can be described thus: In vivo agonist activity at dopamine receptor in pigeon assessed as induction of pecking behavior administered intramuscularly after 1 hr. The data set is classed as functional, organism-based. In outline:
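Pigeons were given compound intramuscularly, and pecking frequency was recorded for 1 h afterwards. Apomorphine hydrochloride served as reference standard.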

For data set [11], the system named is Felis catus. The data set can be described thus: Effect on 2 Hz stimulation of right cardioaccelerator nerve-induced positive chronotropic response in iv dosed cat assessed as inhibition of change in heart rate in presence of haloperidol. The data set is classed as functional, organism-based. The essentials: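 Cat right cardioaccelerator nerve preparation with 2 Hz stimulation and heart-rate response recorded. Haloperidol (100 μg/kg) was given iv before the iv test compound, then inhibition of the nerve-evoked heart-rate increase was assessed.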

The test system of data set [12] is Canis familiaris. Put plainly: In vivo agonist activity at dopamine receptor in sc dosed mongrel dog assessed as induction of emesis after 1 hr relative to apomorphine. It counts as functional, Canis lupus familiaris. In outline:
as §2

For data set [13], the species on record is Felis catus. The data set can be described thus: Effect on 2 Hz transmural stimulation of right atrium-induced positive chronotropic response in cat assessed as inhibition of change in heart rate. It counts as functional, Cardiac atrium. The essentials:
as §1

The test system of data set [14] is Felis catus. The data set can be described thus: Effect on 2 Hz stimulation of right cardioaccelerator nerve-induced positive chronotropic response in iv dosed cat assessed as concentration required for 50% inhibition of change in heart rate. It counts as functional.
The test system of data set [15] is Felis catus. The data set can be described thus: Effect on 2 Hz stimulation of right cardioaccelerator nerve-induced positive chronotropic response in cat assessed as potentiation of change in heart rate up to 3.3 umol/kg, iv. It counts as functional, organism-based.

Broadly, the ED50 is the midpoint of the dose-response relation.

Active and inactive are the calls of the source. The calls are words filed in the database; no cut-off is given here.

As to `CN1CCC[C@@H]2c3ccccc3CC[C@@H]21` (relative stereo), the Activity result in data set [1] is “Non-toxic”; in [3] it was 1.6 µM; in data set [6] it was “<=3.5 umol/Kg”. In addition, in [2], the T was found to be 1.6 °C. Besides, the outcome in data set [4] and in data set [5] was inactive. In addition, the values for the ED50 in data set [7] and in data set [8] were 8.8 µmol/kg and 2.7 µmol/kg, respectively. The “fold change (FC)” value in data set [9] is 0.61.

For the molecule `CN1CCc2cccc3c2[C@H]1Cc1ccc(O)c(O)c1-3.CN1CCc2cccc3c2[C@H]1Cc1ccc(O)c(O)c1-3.Cl.Cl.O` [APOMORPHINE HYDROCHLORIDE], the Activity result in data set [1] is reported as “Non-toxic”. Further, the T in data set [2] is 3.6 °C. Also, the outcome in [10] was Active.

As for `Br.CN1CCC[C@H]2c3ccc(O)c(O)c3CC[C@@H]21` (relative stereo), in data set [11], the inhibition entry was “inactive”. In data set [2], the T is 4.4 °C. Besides, in data set [12], the “fold change (FC)” value is 6.1. The ID50 in data set [13] is 3.2 ×10⁻³ microM. Moreover, the Activity in data set [14] came out at 0.0052 µmol/kg.

Consider `COc1ccc2c(c1OC)CC[C@H]1[C@H]2CCCN1C` (relative stereo), for which, in [1], the Activity result is given as “Non-toxic”. Besides, in data set [5], the outcome was inactive. For the same molecule, the ED50 in data set [8] amounted to 15.1 µmol/kg. Besides, the “fold change (FC)” value in [9] is reported as 0.11.

With `Br.CN1CCC[C@@H]2c3ccc(O)c(O)c3CC[C@@H]21` (relative stereo), in data set [11], the inhibition entry was “inactive”. Also, the T in data set [2] was 1.6 °C. Moreover, the “fold change (FC)” value was determined as 0.02 in data set [12] and 0.2 in data set [9]. In data set [13], the ID50 is on record as 4.7 ×10⁻² microM. Besides, the ED50 in data set [8] is 8.3 µmol/kg. Further, the Activity in data set [14] stood at 0.59 µmol/kg.

On to `Br.CN1CCC[C@H]2c3ccc(O)cc3CC[C@@H]21` (relative stereo), for which the Activity entry was “Non-toxic” in [1], 12.7 µM in data set [3] and “<=3.3 umol/Kg” in [6]. Also, the T in data set [2] worked out at 2.4 °C. For the same molecule, the outcome in [15] and in data set [5] was inactive. In addition, the ED50 in data set [7] was determined as 4.3 µmol/kg; in [8], 9 µmol/kg. Besides, the “fold change (FC)” value in data set [9] is on record as 0.18.

`Br.CN1CCC[C@H]2c3cccc(O)c3CC[C@@H]21` (relative stereo): the Activity result in data set [1] was “Non-toxic”; in [14], >2.1 µmol/kg. Besides, the inhibition result in data set [11] is “inactive”. The T in [2] is 1.4 °C. Besides, the “fold change (FC)” value was found to be 0.03 in data set [12] and 0.76 in data set [9]. Moreover, the ID50 in data set [13] is reported as 1 ×10⁻¹ microM. Moreover, the ED50 in [8] was 2.2 µmol/kg.

For `COc1ccc2c(c1OC)CC[C@H]1[C@@H]2CCCN1C` (relative stereo), the Activity entry in data set [1] was “Non-toxic”. In data set [5], the result was inactive. Besides, the ED50 in data set [8] amounted to 1.7 µmol/kg. Also, the “fold change (FC)” value in data set [9] is listed as 1.

As for `Br.CN1CCC[C@@H]2c3cccc(O)c3CC[C@@H]21` (relative stereo), the Activity entry in data set [1] is “Non-toxic”; in data set [6] it was >3.3 µmol/kg. In data set [2], the T was 0 °C. Also, in data set [5], the outcome was inactive. The figures for the ED50 in [7] and in [8] were 6 µmol/kg and 3.8 µmol/kg, respectively. Further, the “fold change (FC)” value in [9] is recorded as 0.44.

On to `CN1CCC[C@H]2c3ccccc3CC[C@@H]21` (relative stereo), for which the Activity result is “Non-toxic” in data set [1], 7.8 µM in data set [3] and “<=3.5 umol/Kg” in [6]. Further, in data set [2], the T is 2.6 °C. Further, the result in [4] and in [5] was inactive. For the same molecule, the figures for the ED50 in [7] and in data set [8] were 4.1 µmol/kg and 2.2 µmol/kg, respectively. In data set [9], the “fold change (FC)” value is on record as 0.74.

Take `Br.CN1CCC[C@@H]2c3ccc(O)cc3CC[C@@H]21`: the Activity result was “Non-toxic” in [1], 3.9 µM in data set [3] and “<=3.3 umol/Kg” in data set [6]. For the same molecule, in data set [2], the T turned out to be 2.3 °C. The result in [15] and in data set [5] was inactive. Also, the figures for the ED50 in data set [7] and in [8] were 10 µmol/kg and 16.5 µmol/kg, respectively. Also, in data set [9], the “fold change (FC)” value was 0.1.
